In ChEMBL document CHEMBL4152210, “Design, synthesis, anti-lung cancer activity, and chemosensitization of tumor-selective MCACs based on ROS-mediated JNK pathway activation and NF-κB pathway inhibition” (Eur J Med Chem, 2018):
Calls of active or inactive are those of the source. The rule behind the calls is not given here.

Columns and labels:
NCI-H1650 = assay: Cytotoxicity against human NCI-H1650 cells assessed as reduction in cell viability after 72 hrs by MTT assay; assay type: functional, cell-based; conditions: NCI-H1650, 72 h
Outline: (§1)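 Cells in RPMI 1640 with 10% heat-inactivated FBS and penicillin/streptomycin at 37 °C, 5% CO2. Seeded at 4000 per well, adhered overnight, then exposed to graded compound concentrations in triplicate wells for 72 h. MTT (5 mg/mL stock) added for 4 h, dissolved in DMSO, A490 read. IC50 is the concentration reducing viability by 50% versus untreated control.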

L02 = assay: Cytotoxicity against human HL7702 cells assessed as reduction in cell viability after 72 hrs by MTT assay; assay type: cell-based; conditions: L02, 72 h; outline: as §1
[1] = Selectivity index, ratio of IC50 for human HL7702 cells to IC50 for human A549 cells; assay type: toxicity
Outline: (§2)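 Selectivity index taken as the logarithm of the ratio of the HL7702 IC50 to the cancer-line IC50. […] Not calculated when an IC50 was lacking.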

[2] = Selectivity index, ratio of IC50 for human HL7702 cells to IC50 for human NCI-H1650 cells; assay type: toxicity; outline: as §2
A549 [3] = assay: Induction of apoptosis in human A549 cells assessed as increase in PARP level after 24 hrs by Western blot analysis; assay type: functional, cell-based
Outline: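 A549 treated at 1, 5 or 10 µM, or with BMS345541 (20 µM), for 24 h. Cleaved PARP and Bax detected by western blot (10% SDS-PAGE, PVDF, 5% milk block, HRP secondary).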

[4] = biological target: Mitogen-activated protein kinase 8/9 (Homo sapiens) (UniProt P45983+P45984); assay: Induction of JNK 1/2 phosphorylatyion in human A549 cells after 6 hrs by Western blot analysis; assay type: cell-based
Outline: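 A549 exposed at 10 µM for varying times, or at various concentrations for 6 h. Inhibition arms pretreated 1 h with SP600125 (10 µM) or NAC (5 mM) before 10 µM for 6 h. Lysates run on 10% SDS-PAGE and transferred to PVDF. p-JNK probed, GAPDH as loading control.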

[5] = biological target: T1, NF-kappa-B inhibitor alpha (Homo sapiens) (UniProt P25963); assay: Inhibition of TNF-alpha induced IkappaBalpha degradation in human A549 cells at 10 uM pretreated with 5 mM NAC for 1 hr followed by compound addition and measured after 1 hr by Western blot analysis; assay type: cell-based
T1 sequence (whole entry): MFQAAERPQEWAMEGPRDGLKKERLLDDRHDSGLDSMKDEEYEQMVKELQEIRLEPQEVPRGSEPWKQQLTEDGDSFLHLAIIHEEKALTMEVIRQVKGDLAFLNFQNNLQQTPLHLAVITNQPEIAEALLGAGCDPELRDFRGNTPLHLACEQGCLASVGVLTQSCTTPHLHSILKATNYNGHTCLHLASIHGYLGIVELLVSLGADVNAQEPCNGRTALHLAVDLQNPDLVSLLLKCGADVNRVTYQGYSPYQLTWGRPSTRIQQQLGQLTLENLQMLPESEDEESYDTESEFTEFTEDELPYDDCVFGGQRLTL
Outline: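 A549 preincubated 1 h at 1, 5 or 10 µM, or with BMS345541 (20 µM), then stimulated with TNFα (1 ng/mL) for 15 min. NAC arm: 5 mM NAC for 1 h, then 10 µM for 1 h. IκBα detected by western blot, GAPDH as loading control.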

[6] = biological target: T2, Inhibitor of nuclear factor kappa-B kinase subunit beta (Homo sapiens) (UniProt O14920); assay: Inhibition of cisplatin-induced IKK-beta phosphorylation in human A549 cells at 1 to 10 uM preincubated for 1 hr followed by cisplatin addition and measured after 24 hrs by Western blot analysis; assay type: cell-based
T2 sequence (whole entry): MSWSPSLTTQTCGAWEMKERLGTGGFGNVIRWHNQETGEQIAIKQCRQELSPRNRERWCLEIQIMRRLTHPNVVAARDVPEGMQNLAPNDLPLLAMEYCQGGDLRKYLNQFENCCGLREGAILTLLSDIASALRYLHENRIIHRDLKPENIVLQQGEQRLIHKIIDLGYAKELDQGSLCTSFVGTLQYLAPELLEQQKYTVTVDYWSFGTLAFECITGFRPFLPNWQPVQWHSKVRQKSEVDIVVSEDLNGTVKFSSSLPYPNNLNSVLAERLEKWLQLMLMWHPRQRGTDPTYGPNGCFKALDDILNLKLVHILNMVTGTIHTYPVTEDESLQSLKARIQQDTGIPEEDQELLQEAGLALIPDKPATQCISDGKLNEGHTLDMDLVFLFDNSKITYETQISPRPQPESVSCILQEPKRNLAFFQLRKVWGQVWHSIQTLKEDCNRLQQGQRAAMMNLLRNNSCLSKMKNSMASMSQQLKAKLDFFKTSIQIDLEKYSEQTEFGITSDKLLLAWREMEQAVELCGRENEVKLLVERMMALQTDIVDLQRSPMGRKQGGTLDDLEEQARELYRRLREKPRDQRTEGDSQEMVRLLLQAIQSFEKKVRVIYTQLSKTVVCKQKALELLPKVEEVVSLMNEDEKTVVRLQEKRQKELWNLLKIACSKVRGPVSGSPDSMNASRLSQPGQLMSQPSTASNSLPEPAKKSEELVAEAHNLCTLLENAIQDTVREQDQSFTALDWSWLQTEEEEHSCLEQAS
Outline: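 A549 pretreated 1 h at 1, 5 or 10 µM, or with BMS345541 (20 µM), then exposed to cisplatin (20/3 µM) for 24 h. p-IKKβ assessed by western blot.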

A549 [7] = assay: Chemosensitization activity in human A549 cells assessed as inhibition of clonogenic growth at 1 uM in presence of 0.25 uM cisplatin incubated for 2 days followed by replacement of growth media and measured after 8 days by crystal violet staining-based assay relative to control; assay type: functional
Outline: (§3)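 A549 seeded at 1000 cells per well in 6-well plates, exposed to drug alone or combined with cisplatin or 5-Fu over a concentration series. Drug-containing medium replaced after 2 days. After a further 8 days, fixed with 1% methanol/1% formaldehyde and stained with 0.5% crystal violet. Percent inhibition at each concentration calculated relative to control.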

A549 [8] = assay: Chemosensitization activity in human A549 cells assessed as inhibition of clonogenic growth at 1 uM in presence of 0.74 uM cisplatin incubated for 2 days followed by replacement of growth media and measured after 8 days by crystal violet staining-based assay relative to control; assay type: functional; outline: as §3
A549 [9] = assay: Chemosensitization activity in human A549 cells assessed as inhibition of clonogenic growth at 0.25 uM in presence of 3 uM cisplatin incubated for 2 days followed by replacement of growth media and measured after 8 days by crystal violet staining-based assay relative to control; assay type: functional; outline: as §3
A549 [10] = assay: Induction of apoptosis in human A549 cells at 10 uM pretreated with 5 mM NAC for 1 hr followed by compound addition and measured after 24 hrs by Annexin V-FITC/propidium iodide staining based flow cytometric analysis; assay type: functional, cell-based
Outline: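 A549 treated 24 h at 1, 5 or 10 µM, with BMS345541 20 µM as control. Inhibitor arms pretreated 1 h with NAC (5 mM) or SP600125 (10 µM) before 10 µM. Cells harvested with EDTA-free trypsin, stained with FITC Annexin V and PI for 15 min at room temperature in the dark, analysed by flow cytometry.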

Mitogen-activated protein kinase 8/9 (Homo sapiens), sequence (P45983 whole entry, looked up): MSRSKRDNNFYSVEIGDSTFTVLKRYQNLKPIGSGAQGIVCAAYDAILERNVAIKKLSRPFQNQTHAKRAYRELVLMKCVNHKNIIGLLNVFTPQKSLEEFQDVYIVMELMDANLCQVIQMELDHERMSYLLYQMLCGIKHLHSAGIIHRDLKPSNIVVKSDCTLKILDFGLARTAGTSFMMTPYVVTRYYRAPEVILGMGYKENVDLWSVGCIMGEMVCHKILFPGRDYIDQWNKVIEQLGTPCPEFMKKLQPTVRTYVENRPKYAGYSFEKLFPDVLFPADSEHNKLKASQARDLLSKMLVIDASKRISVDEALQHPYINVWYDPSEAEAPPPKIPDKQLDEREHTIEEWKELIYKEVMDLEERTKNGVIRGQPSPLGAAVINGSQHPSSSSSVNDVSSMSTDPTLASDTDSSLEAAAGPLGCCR
Mitogen-activated protein kinase 8/9 (Homo sapiens), sequence (P45984 whole entry, looked up): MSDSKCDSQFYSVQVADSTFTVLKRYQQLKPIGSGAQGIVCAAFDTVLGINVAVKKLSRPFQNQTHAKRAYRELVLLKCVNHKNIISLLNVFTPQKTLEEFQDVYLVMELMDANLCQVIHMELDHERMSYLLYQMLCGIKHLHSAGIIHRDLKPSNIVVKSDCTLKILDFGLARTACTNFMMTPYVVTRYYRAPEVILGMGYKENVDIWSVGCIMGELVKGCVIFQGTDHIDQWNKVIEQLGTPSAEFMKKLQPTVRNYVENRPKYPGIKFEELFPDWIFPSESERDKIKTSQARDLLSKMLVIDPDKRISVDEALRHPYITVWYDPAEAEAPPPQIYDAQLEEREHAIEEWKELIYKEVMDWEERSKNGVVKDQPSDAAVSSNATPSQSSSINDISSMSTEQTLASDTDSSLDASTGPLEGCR

In the case of `COc1cc(/C=C2\CN(C)C/C(=C\c3cc(OC)c(OC)c(OC)c3)C2=O)cc(OC)c1OC`, the IC50 (NCI-H1650) is reported as 1.5 µM, the IC50 (L02) is reported as 26.4 µM and the “log(RatioIC50)” value [1] is reported as 1.19. The “log(RatioIC50)” value [2] was 1.25, the Activity (A549 [3]) was “Dose-dependent effect” and the Activity [4] was “Dose-dependent effect”. The inhibition [5] was “inactive”, the inhibition [6] was “Active” and the “inhibition (INH)” value (A549 [7]) was 90%. For the same compound, the “inhibition (INH)” value (A549 [8]) was 97%, the “inhibition (INH)” value (A549 [9]) was 57% and the Activity (A549 [10]) was “inactive”.
